In series [1] the target is T1, Voltage-gated L-type calcium channel (Rattus norvegicus, UniProt P22002+Q02485+P27732). The experiment in a line: Stimulation of [3H]diltiazem binding to L-type calcium channel in Sprague-Dawley rat cardiac myocytes at 1 uM by liquid scintillation counting. Type of series: cell-based.
The subject of series [2] is Aorta. In words: Vasorelaxant activity in potassium-depolarized guinea pig thoracic aorta assessed as inhibition of calcium-induced contraction at 50 uM. It counts as functional, Cavia porcellus. Further details: scale not given: the % may be the effect or the level left.
Series [3] can be described thus: Negative inotropic activity in guinea pig left atrium assessed as decrease in atrial tension. Type of series: functional, tissue-based. To be noted: Cavia porcellus, Cardiac atrium.
Series [4] is described as follows: Negative inotropic activity in guinea pig left atrium assessed as decrease in atrial tension at 50 uM relative to control. Type of series: functional, Cavia porcellus, Cardiac atrium. Further details: scale not given: the % may be the effect or the level left.
A short description of series [5]: Negative chronotropic activity in guinea pig spontaneously beating right atrium assessed as decrease in atrial rate at 5 uM relative to control. It counts as functional, Cavia porcellus, Cardiac atrium. Further details: scale not given: the % may be the effect or the level left.
In series [6] the test system is Heart. The experiment in a line: Effect on cardiac activity in guinea pig spontaneously beating heart assessed as change in left ventricular pressure at 1 uM relative to control. Type of series: functional, Cavia porcellus. The gist of the method: (§1)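 Isolated perfused, spontaneously beating guinea pig heart. Readouts: +(dP/dt)max (maximal rate of rise of left ventricular pressure), heart rate from ECG, coronary perfusion pressure, PR interval. Given as percent change from basal at the highest concentration tested (1 µM), mean ± SEM. pEC50 taken from log concentration-response curves, n = 4-6.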

Series [7] concerns Heart. The experiment in a line: Effect on cardiac activity in guinea pig spontaneously beating heart assessed as change in heart rate at 1 uM relative to control. Type of series: functional, Cavia porcellus. The procedure, abridged:
as §1

The target in series [8] is T1, Voltage-gated L-type calcium channel. In words: Displacement of [3H]diltiazem from L-type calcium channel in Sprague-Dawley rat cardiac myocytes by liquid scintillation counting. It counts as cell-based. To be noted: rat. On the technique in general: Loss of bound radioactivity is the signal in a displacement assay; it reports binding, not function.
Series [9] is described as follows: Negative chronotropic activity in guinea pig spontaneously beating right atrium assessed as decrease in atrial rate. It counts as functional. Conditions: Cavia porcellus, Cardiac atrium. The gist of the method:
(§2)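 Guinea pig isolated atria, compound given at increasing doses. Left atrium driven at 1 Hz: percent decrease in developed tension (inotropy, EC50). Spontaneously beating right atrium: percent decrease in rate (chronotropy, EC30). Probit analysis (Litchfield-Wilcoxon), n = 6-7. Potencies not calculated when maximal effect <50%.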

The subject of series [10] is Aorta. In words: Vasorelaxant activity in potassium-depolarized guinea pig thoracic aorta assessed as inhibition of calcium-induced contraction at 100 uM. Type of series: functional, Cavia porcellus. Set-up: scale not given: the % may be the effect or the level left.
Series [11] is described as follows: Negative inotropic activity in guinea pig left atrium assessed as decrease in atrial tension at 10 uM relative to control. Type of series: functional, Cavia porcellus, Cardiac atrium. Set-up: scale not given: the % may be the effect or the level left. The procedure, abridged: as §2
Series [12] concerns Heart. The experiment in a line: Effect on cardiac activity in guinea pig spontaneously beating heart assessed as change in left ventricular pressure. Conditions: Cavia porcellus, read-out: pEC50 (converted).
Series [13] concerns Heart. The experiment in a line: Effect on cardiac activity in guinea pig spontaneously beating heart assessed as change in coronary perfusion pressure at 1 uM relative to control. Type of series: functional, Cavia porcellus. The procedure, abridged: as §1
For series [14], the system named is Heart. The experiment in a line: Effect on cardiac activity in guinea pig spontaneously beating heart assessed as change in atrioventricular conduction time at 1 uM relative to control. Type of series: functional, Cavia porcellus. The procedure, abridged:
as §1

Series [15] deals with Heart. In words: Effect on cardiac activity in guinea pig spontaneously beating heart assessed as change in coronary perfusion pressure. Conditions: Cavia porcellus, read-out: pEC50 (converted).
Series [16] can be described thus: Negative chronotropic activity in guinea pig spontaneously beating right atrium assessed as decrease in atrial rate at 1 uM relative to control. It counts as functional, Cavia porcellus, Cardiac atrium. Further details: scale not given: the % may be the effect or the level left.

On to `C/C(=C/S(C)(=O)=O)n1c(C(=O)c2ccc(Br)cc2)noc1=O`, for which the Activity was 25% in series [1], 6% in series [2], 73% in series [4] and 7% in [5]. Moreover, in series [3], the EC50 amounted to 280 nM.

As a reminder, the EC30 is the point of the concentration-response curve where the effect stands at 30%. On to `COc1ccc([C@@H]2Sc3ccccc3N(CCN(C)C)C(=O)[C@@H]2OC(C)=O)cc1` [DILTIAZEM], for which the Activity is on record as -59% in [6]; -25% in series [7]; “Dose-dependent effect” in [8]; 88% in series [10]; 78% in [11]; -51% in [13]. The Activity in [14] is 34%; in [16] it was 94%. Further, the EC30 in series [9] is 70 nM. The EC50 was 790 nM in [3], 9.33 nM in series [12] and 21.9 nM in series [15].
